A selection: hits, their analogues and other compounds. The true share with any hit is near 4.2%.
SKKanGAS inh = blocks kanamycin growth of S. pyogenes SKKanGAS strain; BacTiter-Glo, 6 h; AID 1662; inhibition, % at 7.5 µM; 1.3% of 300,000 active;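 active means mean replicate score, as percent of positive control median, at least 50; inconclusive means mean below 50 but one replicate at or above 50; inactive means mean and every replicate below 50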;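 further: strain carries kanamycin resistance gene driven by streptokinase promoter and grows in 40 µg/ml kanamycin; loss of luminescence reflects streptokinase promoter inhibition or plain growth inhibition; 0% = median of DMSO wells and 100% = positive control at its reference dose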
Rad51 HR inh = Rad51 (human) homologous recombination inhibition | Q06609 | hRad51 DNA strand exchange, fluorescence dequenching | inhibition, % at 10 µM | 0.085% of 200,000 active;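 active means inhibition above 40% at the single screening dose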;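 further: 0% = DMSO control wells and 100% = blanks with heterologous ssDNA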
Target sequence (Q06609 whole entry, looked up): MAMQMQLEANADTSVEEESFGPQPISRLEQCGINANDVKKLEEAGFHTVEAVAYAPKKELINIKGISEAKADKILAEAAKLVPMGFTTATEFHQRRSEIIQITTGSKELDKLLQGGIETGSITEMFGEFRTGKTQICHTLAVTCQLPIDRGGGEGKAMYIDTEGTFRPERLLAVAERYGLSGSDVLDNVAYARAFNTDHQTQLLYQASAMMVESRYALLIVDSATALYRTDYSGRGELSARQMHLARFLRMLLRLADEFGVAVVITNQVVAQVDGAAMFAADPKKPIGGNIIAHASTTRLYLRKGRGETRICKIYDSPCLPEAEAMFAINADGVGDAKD
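Test system: preformed human Rad51 ssDNA filaments. Compound dosing: single dose, 10 µM final compound. Incubation: filaments 15 min 37 °C, then compound 30 min. Technique: FRET fluorescence dequenching, excitation 485 nm, emission 520 nm. Read-out basis: percent inhibition from fluorescence, normalised to plate control and blank means. Benchmarks: plate controls and plate blanks.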
Cl transport mod = KCC2 (human) Cl- transport modulation; Q9H2X9; KCC2 cells, thallium flux FluoZin-2 fluorescence; B-score of Tl+ flux slope (higher = more flux/activation; lower = inhibition) at 10 µM; 2.2% of 190,000 active; AID 1456;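 active means thallium flux slope and its plate-corrected score both differing from the plate sample mean at a set confidence after two filtering rounds, in either direction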;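 further: slope of fluorescence scaled to starting intensity during 10 to 20 s after thallium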
Autophagy mod = modulators of autophagy. MEF GFP-LC3 puncta imaging; test concentration mostly 10 µM. calls only at 10 µM (by protocol). 0.98% of 190,000 active;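 active means percentage of spot-positive cells more than 3 SD above its plate mean, without a fluorescence outlier flag or 80% toxicity; inconclusive means no clear call, values can overlap the other calls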;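 further: spot-positive cell cutoff set from DMSO-treated cells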
Ins promoter up = MIN6 insulin promoter up-regulation; MIN6 insulin promoter-GFP reporter, high-content imaging; stronger effect = higher value; z-score at 5 µM; 0.3% of 190,000 active;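 active means z-score above 3 at 5 µM with at least 500 cells counted in the well; inconclusive means wells under 500 cells, flagged as cytotoxic or low count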
WT yeast gro inh = growth inhibition of WT yeast, mitochondrial fusion screen; mitochondrial fusion phenotypic screen, WT strain; inhibition, % at 10 µM; 2.1% of 190,000 active; AID 1362; in the data active means inhibition above about 58%; tested in S. cerevisiae
* = called active by the depositor; i = inactive; ? = inconclusive; / = no result given; + = active, no number.

SMILES	SKKanGAS inh	Rad51 HR inh	Cl transport mod	Autophagy mod	Ins promoter up	WT yeast gro inh
CC(C)CCSc1nnc(N)s1	12	14	0.63	/	-0.64	/
O=C(N/N=C/c1ccc(Br)cc1)c1ccc(Br)o1	-13	2	-0.58	i	0.28	5
Cc1ccc(NC(=O)CCn2c(=O)[nH]c3ccsc3c2=O)cc1F	16	/	/	/	/	/
O=[N+]([O-])c1ccc(CN2CCCCCC2)cc1	-1	/	/	/	/	/
Nc1ccc(O)c2c1C(=O)c1ccccc1C2=O	4	-8	-1	i	/	51
CCOC(=O)N1CCN(Cc2ccc(O)c3ncccc23)CC1	30	-6	-0.31	i	-0.26	-18
CCCOCc1ccc(O)c2ncccc12	82*	/	1.5	/	-1.7	/
O=C(c1ccco1)N1CCN(Cc2cc(=O)c(OCc3ccccc3F)co2)CC1	-7	/	/	/	/	/
Cc1c(CN(C)C)c2c(n1Cc1ccccc1)C(=O)c1ccc(Br)cc1-2	-1	18	/	i	/	82*
CCC/C(=N/Nc1ccc(Cl)cc1)c1cnnc(-c2ccccc2)n1	-8	6	0.25	+	/	/
Cc1ccc(C(NC(=O)C(C)C)c2cc([N+](=O)[O-])c3cccnc3c2O)cc1 (centres undefined)	89*	-32	-0.32	i	/	-15
O=C(Oc1c(Cl)cc(Cl)c2cccnc12)c1ccco1	85*	/	/	i	0.24	31
COCC1CCCN(Cc2cn(-c3ccccc3)nc2-c2ccc3c(c2)OCO3)C1 (centres undefined)	-5	8	0.17	i	0.31	-3
Cc1cc(-c2ccccc2)n2ncnc2n1	3	-1	0.67	/	0.03	/
CC1(C)CC(=NNC(=O)c2n[nH]c3c2CCC3)CC(C)(C)N1	1	/	0.13	i	1.1	-10
Cc1cc(C)c(NC(=O)COc2ccccc2C(=O)Nc2ccc3c(c2)oc2ccccc23)c(C)c1	1	-5	-0.23	+	-0.92	7
CC(CCc1ccco1)NC(=O)c1cccc2c1C(=O)N(C1CCCCC1)C2 (centres undefined)	-4	6	-1.3	i	-0.32	60*
CCc1nnc(NS(=O)(=O)c2ccc(NC(=S)NC(=O)/C=C/c3ccccc3)cc2)s1	20	-2	-2.5	i	0.3	0
CCCCCCCCCCOC(=O)Cn1c(COc2ccccc2OC)[n+](C)c2ccccc21	75*	/	/	/	/	/
Cc1ccc(C(=O)N2CCCCC2)cc1S(=O)(=O)N1CCCC1	6	/	/	/	/	/
CN1C(=O)CSC1=S	-2	/	/	/	/	/
Cc1cccc(C)c1OC(=O)C(c1ccccc1)c1ccccc1	71*	-4	-0.84	i	0.47	55
COc1ccc(C(=O)CSc2[nH]c(=O)cc(C(F)(F)F)c2C#N)cc1	66*	-3	/	/	-0.3	/
Cc1ccc(-c2c3c([nH]c(=S)c2C#N)CCCC3)o1	5	-1	24*	i	-0.36	3
Cc1c(CN(C)C(=O)/C=C/c2ccc([N+](=O)[O-])cc2)cnn1C	6	-1	0.5	i	-0.28	1
SMILES	SKKanGAS inh	Rad51 HR inh	Cl transport mod	Autophagy mod	Ins promoter up	WT yeast gro inh
O=C1/C(=N\S(=O)(=O)c2cccs2)C([n+]2ccc(CCCc3ccccc3)cc2)=C([O-])c2ccccc21	110*	20	-2.4	/	-0.95	/
CC(=O)NC1C(=O)N=C(SCC(=O)Nc2ccc(C(F)(F)F)cc2Cl)NC1=O (centres undefined)	-1	-5	0.12	i	-0.31	-4
COCCN(C(=S)Nc1ccc(C)cc1C)C(C)c1cccs1 (centres undefined)	-11	-36	-0.46	i	/	44
Cc1nn(CCc2nn[nH]n2)c2nc(-c3ccc(C4CCCCC4)cc3)cc(C(F)(F)F)c12	104*	4	-1.5	i	1.8	98*
O=C(/C=C/c1ccc2c(c1)OCCCO2)c1ccccc1O	12	-7	-0.053	i	0.16	67*
O=C1/C(=C/Nc2ccc3c(c2)OCO3)CCc2ccccc21	17	-27	-2.1	i	1.2	62*
O=[N+]([O-])c1ccc(C(O)C(CO)NC(=S)Nc2ccccc2)cc1 (centres undefined)	21	16	0.21	/	-0.33	/
CCOC(=O)c1c(-c2cccs2)csc1NC(C)=O	-4	0	-1.3	i	-0.2	10
CS(=O)(=O)c1ccc(C(=O)Nc2ccc(N3CCOCC3)cc2)c(Cl)c1	7	2	-0.0084	i	-0.53	-13
O=C(Nc1nc(-c2cc(Cl)sc2Cl)cs1)c1ccccc1	22	-1	0.93	i	1.1	68*
COc1ccc(O)c(C2=Nc3ccccc3N=C(c3cccs3)C2)c1	60*	8	0.6	i	0.37	36
CCOC(=O)CC1(NC(=O)C2CCC(=O)N(Cc3ccccc3F)C2)CCCCC1 (centres undefined)	-8	/	/	/	/	/
CN1CCN(c2ccccc2NC(=O)c2ccc(F)cc2)CC1	6	/	0.017	/	-0.73	/
O=C(CSc1n[nH]c(=O)n1Cc1ccccc1)Nc1ccc(F)c(F)c1F	-5	/	/	/	/	/
CCc1ccc2oc(-c3cc(N)cc(C)c3O)nc2c1	/	5	-1.1	+	-1.5	40
CC1CC2=C(NC(=S)NC2c2ccccc2F)/C(=C/c2ccccc2F)C1 (centres undefined)	11	/	1.1	i	-0.78	80*
Cc1[nH]n(-c2ncc(-c3ccccc3)s2)c(=O)c1C(c1ccc(Cl)cc1)C(C#N)C#N (centres undefined)	61*	1	-2	i	-0.28	8
O=C(Cn1cnc2ccccc21)N/N=C/C(Br)=C/c1ccccc1	1	3	0.23	i	-0.1	-8
Cc1ccc(NC(=O)CN(C)Cc2ccc(Cl)cc2)cc1	-2	/	-0.79	i	-0.08	13
O=c1cc(N2CCCCC2)c(-c2ccccc2)nn1Cc1ccc(Cl)cc1	94*	-10	0.012	i	0.02	30
O=C(CC1CCCCC1)NCc1ccccc1Cl	4	/	/	/	/	/
O=C(NC(C(=O)N/N=C/c1cc([N+](=O)[O-])ccc1O)c1n[nH]c(=O)c2ccccc12)c1ccccc1 (centres undefined)	87*	/	/	/	/	/
CCc1ccc(NC(=O)CSc2nc3ccccc3nc2N2CCCC2)cc1	7	/	/	/	/	/
O=C(Cn1c2ccccc2c(=O)c2ccccc21)N/N=C/c1cc([N+](=O)[O-])ccc1N1CCCCCC1	-4	-6	/	+	-0.35	-9
Cc1ccc(OCC(=O)NNC(=O)c2ccccc2OCc2c(C)noc2C)cc1	-5	/	/	/	/	/
